Laboratory results reported in the RNAGym collection of RNA variant scans (doi:10.1126/science.aae0568).
This sample holds only a part of the variants without activity.

B1: tRNA (parent)
chain: GUUCCGUUGGCGUAAUGGUAACGCGUCUCCCUCCUAAGGAGAAGACUGCGGGUUCGAGUCCCGUACGGAACG

Variants of: B1
Assay: yeast fitness relative to wild type (ratio to wild type); higher = fitter; tRNA-Arg(CCU), competitive growth, 37 C, YPD
Method in brief: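 For this measurement, the tRNA-Arg(CCU) gene was varied by chemical synthesis at a 3% per-site mutation rate across 69 sites, and each variant was placed at the native genomic locus in Saccharomyces cerevisiae. The pooled strains went through a 24-hour competition in YPD at 37°C in six parallel replicates, with amplicons from start and end populations read by 100-nucleotide paired-end sequencing. Darwinian fitness relative to wild type followed from the change in each genotype's frequency. Genotypes needed ≥ 100 starting reads, and estimates < 0.5 were set to 0.5.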

Question: Which yeast fitness does the source give for GUUCCGUUGGUGUGAGGGUAACGGGCCUCCCUCCUAAGGAGAAGACGGCCGGUUCGAGUCCCGUAAGGAACG here?
Answer: ≤ 0.5

Question: Which yeast fitness does the source give for GUUCCGUUGGUGUUACGGUAACGCGUCUCCCUCCUAAGGAGAAGACUGCGGGUUCGAGUCCCGUACGGAACG here?
Answer: ≤ 0.5

Question: For GUUCCGUUGGUGUUAUGGGAACGCGUCUCCCUCCUAAGGAGAAGACUGCGGGUUCGAGUCCCGUACGGAACG, which yeast fitness is on record?
Answer: ≤ 0.5

Question: Which yeast fitness does the source give for GUUCCGUUGGUGUACUGGUAACGCGUCUCCCUCCUAAGGAGAAGACUGCGGGUUCGAGUCCCGUACGGAACG here?
Answer: 0.595

Question: With GUUCCGUUGGUGUACUGGUAACGCGUCUCCCUCCUCUGGAGAAGACUGCGGGUUCGAGUCCCGUACGGAACG as the variant, how does the yeast fitness read?
Answer: ≤ 0.5

Question: For GUUCCGUUGGUGUACUCGUAAUGCGUCUCCCUCGUAAGGAGAAGACUGCGGGUUCGAGUCCCGUACGGAACG, which yeast fitness is on record?
Answer: ≤ 0.5

Question: Which yeast fitness does the source give for GUUCCGUUGGUGUACCGGUAGCGCGUCUCCCUCCUAAGGAGAAGACUGCGGGUUCGAGUCCCGUACGGAACG here?
Answer: ≤ 0.5

Question: For GUUCCGUUGGUGUAGUGGUAACGCGUCUCCCUCCUAAGGAGAAGACUGCGGGUUCGAGUCCCGUCCGGAACG, which yeast fitness is on record?
Answer: 0.713

Question: Which yeast fitness does the source give for GUUCCGUUGGUGUAGUGGUAACGGGUGUCCUUCCUAAGGACAAGACUGUGGGUUCGAGUCCCGUACGGAACG here?
Answer: ≤ 0.5

Question: With GUUCCGUUGGUGUAUUGGUACCGGGUCUUCCUCCUAAGGAGCAGACUGCGGGUUCGAGGCCCGUACUGAACG as the variant, how does the yeast fitness read?
Answer: ≤ 0.5

Question: With GUUCCGUUGGUGUAUUGGUAACGCGUCUCCCUCCUAAGGAGAAGAUUGCGGGUUCGAGUCCCGUACGGAACG as the variant, how does the yeast fitness read?
Answer: 0.741

Question: With GUUCCGUUGGUGUAUUGGUAACGCGUCUCCCUCCUAAAGAGAAGACUGCGGGUUCAAGUCCCGUACGGAACG as the variant, how does the yeast fitness read?
Answer: ≤ 0.5

Question: With GUUCCGUUGGUGUAUUGGUAACGCGUCUCCCUCCUAAGGAGAAGACUGCGGGUUCCAGUCCCGUACGGAACG as the variant, how does the yeast fitness read?
Answer: ≤ 0.5

Question: Which yeast fitness does the source give for GUUCCGUUGGUGUAAUGGUCAGGCGUCUCCCUCCUAAGGAGAAGACUGCGGGUUCGAGUCCCGUACGGAACG here?
Answer: 0.576

Question: Which yeast fitness does the source give for GUUCCGUUGGUGUAAUGGUCACGCGUCUGCCUCCUAAGGAGAAGACUGCGGGUUCGAGUCCCGUACGGAACG here?
Answer: 0.568

Question: Which yeast fitness does the source give for GUUCCGUUGGUGUAAUGGUCACGCGUCUCCCUCCUAAGGAGAAGACUGGGGGUUCGAGUCCCGUACAGAACG here?
Answer: ≤ 0.5

Question: For GUUCCGUUGGUGUAAUGGUGACGCGUCUCCCUCCUCAGGAGAAGACUGGGGGUUCGAGUCGGGUACGGAACG, which yeast fitness is on record?
Answer: ≤ 0.5

Question: Which yeast fitness does the source give for GUUCCGUUGGUGUAAUGGUGAACCGUCGCCCUCCUAAGGAGAGGACUGCGGGUUCGGGUCCCGUACGGAUCG here?
Answer: 0.587

Question: Which yeast fitness does the source give for GUUCCGUUGGUGUAAUGGUGACGCGUCUGCCUCGUAAGGAGAAGACUGCGGGUCCGAGUCCCGUACGGAACG here?
Answer: ≤ 0.5

Question: For GUUCCGUUGGUGUAAUGGUGACCCGUCUCCUUCCUAAGGAGAAGAGUGCGGGUUCGAGUCCCGUACGGAUCG, which yeast fitness is on record?
Answer: ≤ 0.5

Question: For GUUCCGUUGGUGUAAUGGUGACGCGUCUCCCUCCUAAGGAGAAGACUACGGGUUGGUGUCCCGUACGGAACG, which yeast fitness is on record?
Answer: ≤ 0.5

Question: With GUUCCGUUGGUGUAAUGGUUACGCGUCUCCCUCCUAAGGAGAAGACUGCGGGUUCGAGUCCCGUACGGAACG as the variant, how does the yeast fitness read?
Answer: 0.75

Question: For GUUCCGUUGGUGUAAUGGUUAAGCGUCUCCCUCCUAAGGAGAAGACUGCGGGUUCGAGUCCCGUAGGGAACG, which yeast fitness is on record?
Answer: ≤ 0.5

Question: With GUUCCGUUGGUGUAAUGGUUACGUGUCUACCUCCUAAGGAGAAGACUGCGGGUUCGAGACCCGUACCGCACG as the variant, how does the yeast fitness read?
Answer: ≤ 0.5

Question: For GUUCCGUUGGUGUAAUGGUUACGUGUCUCUCUACUAAGGAGAAGACUGCGGGUACGAGUCGCGUACGGAACG, which yeast fitness is on record?
Answer: ≤ 0.5

Question: Which yeast fitness does the source give for GUUCCGUUGGUGUAAUGGUUACGCGUCUCCCUCCUAAGAAGAAGACUGCGGGUUCGAGUCCCGCCCGGAACG here?
Answer: ≤ 0.5

Question: With GUUCCGUUGGUGUAAUGGUUACGCGCCUCCCUCCUAAGGAGAAGACUGCGGGUUCGAGUCCCGUACGGAACG as the variant, how does the yeast fitness read?
Answer: ≤ 0.5

Question: Which yeast fitness does the source give for GUUCCGUUGGUGUAAUGGUACCGCGUCUCCCUCCUGAGGAGAAGACUGCGGGUUCGAGUCCCGUACGGAACG here?
Answer: ≤ 0.5

Question: Which yeast fitness does the source give for GUUCCGUUGGUGUAAUGGUACCGCGUCUCCCUCCUAAGGAGGAGACUGCGGGUUCGAGUCCCGUACGGAACG here?
Answer: 0.523

Question: Which yeast fitness does the source give for GUUCCGUUGGUGUAAUGGUACCGCGUCUCCCUCCUAAGGAGGAGACUGUGGGUUCGAGUCCCGUACGGCGCG here?
Answer: ≤ 0.5

Question: For GUUCCGUUGGUGUAAUGGUACGGCGUCUCCCUCCUAAGGAGAAGACUGCGGGUCCGAGUCCAGUACGGAACG, which yeast fitness is on record?
Answer: ≤ 0.5

Question: For GUUCCGUUGGUGUAAUGGUACCGCGUGUCCCUCCUAAGCAGAAGACUGCGGGUUCGCGUCCCGUACGUAACG, which yeast fitness is on record?
Answer: ≤ 0.5

Question: Which yeast fitness does the source give for GUUCCGUUGGUGUAAUGGUAGCGCGUCUCCCUCCUAUGGAAAAGACUGCGGGUUCGAGUCCCGUACGGAACG here?
Answer: ≤ 0.5

Question: For GUUCCGUUGGUGUAAUGGUAGCGAGUCUCCCUCCUAAGGAGAAGACUGUGGGUUCGAGUCCCGUCCGGAACG, which yeast fitness is on record?
Answer: ≤ 0.5

Question: Which yeast fitness does the source give for GUUCCGUUGGUGUAAUGGUAGCGCGUCUGCCUCCUAAGGAGAAGACUGCGGGUUCGAGUCGCGUACGGAACG here?
Answer: ≤ 0.5

Question: For GUUCCGUUGGUGUAAUGGUAGCGCGUCUCCCUCCUAAGGAGAAGACUGCGGGUUCGAGACCGGUACGGAACG, which yeast fitness is on record?
Answer: 0.502

Question: With GUUCCGUUGGUGUAAUGGUAUCGCGUCUCCCUCCUAAGGAGAAGACUGCGGGUUAGAGUCCCGUACGGAACG as the variant, how does the yeast fitness read?
Answer: 0.632
